Screens as filed in PubChem.
Compounds with a hit are over-represented: about 2.1% of the library has one in this group of screens.
Thrombin inh: thrombin (human) inhibition | P00734 | alpha-thrombin, Boc-VPR-AMC fluorogenic substrate cleavage | inhibition, % at 5 µM | hit rate 0.26% among 220,000 | AID 1046;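 active = inhibition at or above 40%; inactive = inhibition below 40%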
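Material: human alpha-thrombin protein; Also added: Boc-VPR-AMC substrate, 15 µM final; Timing: enzyme reaction carried out at room temperature; Signal: fluorescence, ex 355 nm, em 460 nm; Measure: % inhibition of thrombin; Controls: enzyme without compound as high, wells lacking enzyme as low.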
EP2 modulator: modulates human prostaglandin E2 receptor EP2 signaling. P43116. EP2-expressing cells, cAMP HTRF FRET, PGE2 co-stimulation. induction, % at 25 µM. hit rate 0.83% among 260,000;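 active = compounds whose cAMP rise, as percent of the full-agonist control response, exceeds 60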;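 also: rat C6 glioma line stably carrying human EP2 under a CMV promoter; the protocol text gives 20 µM as final concentration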
FXIIa inh 1536: blocks human coagulation factor XIIa protease activity; hit rate 0.3% among 220,000; purified FXIIa, Boc-QGR-AMC fluorogenic substrate, 2 h; inhibition, % at 5 µM; P00748; in the data active = inhibition above about 40%
Target sequence (P00748 20-372 limits assumed): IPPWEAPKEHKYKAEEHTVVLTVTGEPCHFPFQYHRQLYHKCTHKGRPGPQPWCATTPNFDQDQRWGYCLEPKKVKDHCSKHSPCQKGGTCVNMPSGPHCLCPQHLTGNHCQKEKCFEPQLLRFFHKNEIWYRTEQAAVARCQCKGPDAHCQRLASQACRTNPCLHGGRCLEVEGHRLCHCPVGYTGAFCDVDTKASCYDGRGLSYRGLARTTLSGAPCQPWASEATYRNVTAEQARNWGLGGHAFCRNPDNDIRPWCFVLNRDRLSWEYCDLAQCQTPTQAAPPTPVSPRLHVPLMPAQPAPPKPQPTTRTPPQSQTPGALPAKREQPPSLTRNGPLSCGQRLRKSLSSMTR
Target sequence (P00748 373-615 limits assumed): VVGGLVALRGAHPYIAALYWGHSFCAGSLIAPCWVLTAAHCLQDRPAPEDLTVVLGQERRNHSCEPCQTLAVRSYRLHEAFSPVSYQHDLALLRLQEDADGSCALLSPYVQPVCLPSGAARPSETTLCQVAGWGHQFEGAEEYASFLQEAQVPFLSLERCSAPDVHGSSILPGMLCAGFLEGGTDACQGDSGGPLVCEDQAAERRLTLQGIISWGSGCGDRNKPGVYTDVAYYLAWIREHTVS
hK5 inh: kallikrein 5 (human) inhibition; AID 873; recombinant hK5, fluorogenic AMC substrate cleavage; inhibition, % at 5 µM; Q9Y337; hit rate 0.59% among 210,000;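 active = inhibition of 40% or more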
EP2 antag: blocks the human prostaglandin E2 receptor EP2; P43116; C6 glioma cells expressing human EP2, cAMP TR-FRET; cells stimulated with saturating PGE2; inhibition, % at 25 µM; hit rate 0.52% among 260,000; AID 1422;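 active = percent inhibition above 40 after rounding to a whole number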;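 also: rat C6 glioma host cells with rolipram phosphodiesterase inhibitor present; the protocol text gives 20 µM as final concentration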
FXIa inh: blocks human coagulation factor XIa protease activity | purified FXIa, Boc-Glu-Ala-Arg-AMC fluorogenic substrate | inhibition, % at 5 µM | hit rate 0.14% among 220,000 | AID 798;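 active = inhibition of at least 40%; inactive = inhibition below 40%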;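 also: fluorescence of freed AMC excited at 355 nm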
EP2 confirm: EP2 receptor cAMP induction, counter-screens negative | shares compounds with EP2 modulator | C6 glioma EP2 cells, cAMP HTRF induction; plus low (about EC15) PGE2 agonist | calls only at 20 µM (by protocol) | hit rate 47% among 1,300 | AID 1080;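 active = cAMP induction above 50% in the main assay while under 30% in all four parallel counter assays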;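 also: rat C6 glioma cells stably expressing human EP2 receptor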
Numbers stand for hits; – = inactive; · = no result shown; + = active, no number.

SMILES | Thrombin inh | EP2 modulator | FXIIa inh 1536 | hK5 inh | EP2 antag | FXIa inh | EP2 confirm
O=C(COc1ccc(Cl)cc1Cl)N1CCN(c2ccccn2)CC1 | – | – | – | – | – | – | ·
COc1cc(-c2nc(-c3cccc(C)c3)no2)cc(OC)c1OC | – | 61.0 | – | – | – | – | –
O=C(Nc1ccc2c(c1)OCO2)c1cccc2c1C(=O)N(C1CCCCC1)C2 | · | 71.1 | – | – | – | – | +
Cc1cc(SCC(=O)c2ccccc2)nc2ccccc12 | · | – | · | · | – | · | –
COc1cccc(N=c2oc3c(C)ncc(CO)c3cc2C(=O)Nc2ccccc2OC)c1 | – | 68 | – | – | · | – | –
COc1ccc(C(=O)N/N=C/c2ccc(OC(=O)c3ccccc3)cc2)cc1 | – | – | – | – | – | – | ·
CC(C)Cc1nc(SCc2cccnc2)c2c(=O)n(C)c(=O)n(C)c2n1 | – | 63.2 | – | – | – | – | –
CCOC(=O)C(C)n1cnc2sc3c(c2c1=O)CCCC3 (stereo unspecified) | · | – | · | · | – | · | ·
Cc1cc(=O)[nH]c(SCC(=O)N2CCC(C(N)=O)CC2)n1 | – | – | – | – | – | – | ·
CCOC(=O)CCCCCCCCCCCCC1C=CCC1 (stereo unspecified) | · | – | · | · | – | · | +
Cc1sc(NC(=O)c2ccccc2F)c(CN2CCCCC2)c1C | – | 84 | – | – | – | – | –
CCOC(=O)c1c(NC(=O)c2c(Br)cnn2CC)sc(C)c1C | – | 73 | – | – | – | – | +
CCOc1ccc(-c2nn3c(-c4ccccc4)nnc3s2)cc1 | – | 65.3 | – | – | – | – | +
CCCc1cc(=O)[nH]c(SCC(=O)N2CCC(C(=O)OCC)CC2)n1 | – | 68 | – | – | – | – | –
Cn1c(=O)cc(OCC(=O)NC2CCCCC2)c2ccccc21 | – | – | – | – | – | – | ·
COC(=O)c1ccc(NC(=S)NC(=O)/C=C/c2cccs2)cc1 | · | – | · | · | – | · | ·
CCOC(=O)c1c(C)nc2ccccc2c1-c1ccccc1 | – | 85 | – | – | – | – | +
CCOC(=O)CC(=O)CSc1ncnc2c1oc1ccccc12 | – | 66.6 | – | – | · | – | –
COc1ccc(N2CC(C(=O)OCC(=O)Nc3ccc(Cl)cc3Cl)CC2=O)cc1 (stereo unspecified) | · | – | · | · | – | · | ·
CCOc1ccc(N(C(C)C(=O)N2CCC(C(N)=O)CC2)S(C)(=O)=O)cc1 (stereo unspecified) | · | – | · | · | – | · | ·
CCc1ccc2[nH]c(=O)c(CN(CCCO)C(=O)c3ccccc3)cc2c1 | · | – | · | · | – | · | ·
O=C(NCCNCc1ccco1)c1ccco1 | · | – | · | · | – | · | ·
CC1=CC(C)(C)N(S(=O)(=O)c2ccc(C)cc2)c2cc(C)ccc21 | – | 70 | – | – | – | – | +
COc1nc(Cc2ccc(Cl)cc2)nc2ccccc12 | – | – | – | – | – | – | ·
CCNC(=S)N(Cc1ccccc1)Cc1cc2cc(C)c(Cl)cc2[nH]c1=O | · | – | · | · | – | · | ·
SMILES | Thrombin inh | EP2 modulator | FXIIa inh 1536 | hK5 inh | EP2 antag | FXIa inh | EP2 confirm
O=C1CC[C@@H](NCc2cccs2)[C@H](c2cc(F)cc(F)c2)N1 | · | – | · | · | – | · | ·
O=C(NNc1ccc([N+](=O)[O-])cc1[N+](=O)[O-])C1C2CCCCC21 (stereo unspecified) | – | 65 | – | – | – | – | +
CCOC(=O)c1c(C=O)c(C)n(Cc2ccc(C)cc2)c1C | – | 86 | – | – | – | – | –
Cc1ccc(CN(CCCN2CCOCC2)Cc2cncn2C)o1 | · | – | · | · | – | · | ·
COc1ccc(C(=O)CSc2nnc(CCc3ccccc3)n2-c2ccccc2)cc1 | – | – | – | – | – | – | ·
O=C(/C=C/c1ccccc1)c1ccc2c(c1)OCCCO2 | · | – | · | · | – | · | ·
Cc1c(C(=O)c2ccc(Cl)c(Cl)c2)cnc2cc3c(cc12)OCO3 | – | – | – | – | – | – | ·
CCNCCNc1ccc(Cl)cc1[N+](=O)[O-] | · | · | · | · | – | · | ·
Cc1ccc(S(=O)(=O)c2c(C)cc(C)nc2N2CCCC2)cc1 | – | – | – | – | – | – | ·
Cc1ccc(Cl)cc1NC1=NC(=S)N(C(C)C)C12CCCCC2 | – | 93.5 | – | – | – | – | +
CCOc1ccccc1NC(=O)c1ccccc1-c1nc(-c2ccccc2)no1 | – | 66 | – | – | – | – | –
O=C(OCC(=O)N1N=C(c2ccc(Cl)cc2)CC1c1ccco1)c1ccccc1O (stereo unspecified) | – | – | – | – | – | – | ·
